Data from ChEMBL document CHEMBL5653631, “A Potent and Selective ULK1 Inhibitor Suppresses Autophagy and Sensitizes Cancer Cells to Nutrient Stress” (iScience, 2018).
Each block holds one compound with its values, some of them ahead of it.

Experiments:
[1] = biological target: 5'-AMP-activated protein kinase catalytic subunit alpha-2 (Homo sapiens) (UniProt P54646); experiment: Inhibition of human recombinant AMPKa2 at 500 nM related to control ULK1
Procedure, shortened: (§1)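 Panel of 327 recombinant human kinases, each assayed in vitro by radiometric activity assay in duplicate at a single inhibitor concentration per compound, chosen with reference to its ULK1 inhibition. Activity remaining was expressed as percent of vehicle control, and percent inhibition was calculated as 100 minus percent activity remaining.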

[2] = biological target: Mitogen-activated protein kinase 8 (Homo sapiens) (UniProt P45983); experiment: Inhibition of human recombinant JNK1 at 500 nM in presence of ATP by radiometric assay relative to control
Mitogen-activated protein kinase 8 (Homo sapiens), sequence (P45983 whole entry): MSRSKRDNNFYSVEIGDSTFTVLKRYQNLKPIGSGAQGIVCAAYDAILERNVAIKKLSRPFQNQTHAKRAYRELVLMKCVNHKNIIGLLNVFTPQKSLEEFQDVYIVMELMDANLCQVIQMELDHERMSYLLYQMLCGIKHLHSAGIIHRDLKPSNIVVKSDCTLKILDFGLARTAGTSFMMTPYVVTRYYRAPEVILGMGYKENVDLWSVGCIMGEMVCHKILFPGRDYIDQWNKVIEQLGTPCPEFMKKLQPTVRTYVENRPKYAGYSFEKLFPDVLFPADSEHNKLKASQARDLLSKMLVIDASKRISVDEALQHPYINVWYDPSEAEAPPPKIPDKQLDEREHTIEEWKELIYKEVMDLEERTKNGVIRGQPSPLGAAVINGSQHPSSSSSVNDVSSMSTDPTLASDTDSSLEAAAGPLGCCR

[3] = biological target: T1, Serine/threonine-protein kinase Nek1 (Homo sapiens) (UniProt Q96PY6); experiment: Inhibition of human recombinant NEK1 at 500 nM in presence of ATP by radiometric assay relative to control
T1 sequence (whole entry): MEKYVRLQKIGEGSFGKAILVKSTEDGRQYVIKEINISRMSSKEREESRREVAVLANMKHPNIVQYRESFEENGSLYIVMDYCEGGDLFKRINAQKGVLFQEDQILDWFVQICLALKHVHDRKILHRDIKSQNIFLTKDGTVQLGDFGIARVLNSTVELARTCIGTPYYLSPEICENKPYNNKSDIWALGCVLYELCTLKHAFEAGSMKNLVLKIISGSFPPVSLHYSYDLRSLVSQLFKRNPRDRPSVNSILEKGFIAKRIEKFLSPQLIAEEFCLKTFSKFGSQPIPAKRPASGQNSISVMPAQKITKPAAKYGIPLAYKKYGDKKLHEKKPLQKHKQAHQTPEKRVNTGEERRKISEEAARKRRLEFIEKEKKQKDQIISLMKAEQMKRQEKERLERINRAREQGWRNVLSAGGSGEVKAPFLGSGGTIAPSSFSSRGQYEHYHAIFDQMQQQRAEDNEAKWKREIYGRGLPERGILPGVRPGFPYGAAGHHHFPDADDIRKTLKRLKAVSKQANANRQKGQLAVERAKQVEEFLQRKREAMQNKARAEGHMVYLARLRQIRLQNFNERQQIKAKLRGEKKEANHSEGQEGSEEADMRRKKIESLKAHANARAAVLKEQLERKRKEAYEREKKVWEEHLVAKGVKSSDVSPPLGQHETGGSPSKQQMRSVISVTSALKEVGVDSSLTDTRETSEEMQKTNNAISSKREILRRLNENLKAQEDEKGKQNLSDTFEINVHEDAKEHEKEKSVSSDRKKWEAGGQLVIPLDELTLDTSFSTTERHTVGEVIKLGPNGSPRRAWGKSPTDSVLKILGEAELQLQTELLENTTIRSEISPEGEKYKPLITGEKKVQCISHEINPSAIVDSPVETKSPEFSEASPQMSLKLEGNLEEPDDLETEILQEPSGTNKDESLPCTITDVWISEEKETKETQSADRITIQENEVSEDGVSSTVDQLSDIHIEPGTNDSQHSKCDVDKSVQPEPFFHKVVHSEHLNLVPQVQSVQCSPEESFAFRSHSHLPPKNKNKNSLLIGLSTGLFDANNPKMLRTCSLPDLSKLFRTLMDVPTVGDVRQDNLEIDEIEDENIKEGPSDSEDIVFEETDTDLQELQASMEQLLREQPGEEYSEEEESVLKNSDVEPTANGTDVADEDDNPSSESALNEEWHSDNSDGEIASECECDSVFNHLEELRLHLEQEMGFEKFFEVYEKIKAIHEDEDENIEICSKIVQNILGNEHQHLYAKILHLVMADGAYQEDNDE

[4] = biological target: T2, Ephrin type-B receptor 3 (Homo sapiens) (UniProt P54753); experiment: Inhibition of human recombinant EphB3 at 500 nM in presence of ATP by radiometric assay relative to control
T2 sequence (whole entry): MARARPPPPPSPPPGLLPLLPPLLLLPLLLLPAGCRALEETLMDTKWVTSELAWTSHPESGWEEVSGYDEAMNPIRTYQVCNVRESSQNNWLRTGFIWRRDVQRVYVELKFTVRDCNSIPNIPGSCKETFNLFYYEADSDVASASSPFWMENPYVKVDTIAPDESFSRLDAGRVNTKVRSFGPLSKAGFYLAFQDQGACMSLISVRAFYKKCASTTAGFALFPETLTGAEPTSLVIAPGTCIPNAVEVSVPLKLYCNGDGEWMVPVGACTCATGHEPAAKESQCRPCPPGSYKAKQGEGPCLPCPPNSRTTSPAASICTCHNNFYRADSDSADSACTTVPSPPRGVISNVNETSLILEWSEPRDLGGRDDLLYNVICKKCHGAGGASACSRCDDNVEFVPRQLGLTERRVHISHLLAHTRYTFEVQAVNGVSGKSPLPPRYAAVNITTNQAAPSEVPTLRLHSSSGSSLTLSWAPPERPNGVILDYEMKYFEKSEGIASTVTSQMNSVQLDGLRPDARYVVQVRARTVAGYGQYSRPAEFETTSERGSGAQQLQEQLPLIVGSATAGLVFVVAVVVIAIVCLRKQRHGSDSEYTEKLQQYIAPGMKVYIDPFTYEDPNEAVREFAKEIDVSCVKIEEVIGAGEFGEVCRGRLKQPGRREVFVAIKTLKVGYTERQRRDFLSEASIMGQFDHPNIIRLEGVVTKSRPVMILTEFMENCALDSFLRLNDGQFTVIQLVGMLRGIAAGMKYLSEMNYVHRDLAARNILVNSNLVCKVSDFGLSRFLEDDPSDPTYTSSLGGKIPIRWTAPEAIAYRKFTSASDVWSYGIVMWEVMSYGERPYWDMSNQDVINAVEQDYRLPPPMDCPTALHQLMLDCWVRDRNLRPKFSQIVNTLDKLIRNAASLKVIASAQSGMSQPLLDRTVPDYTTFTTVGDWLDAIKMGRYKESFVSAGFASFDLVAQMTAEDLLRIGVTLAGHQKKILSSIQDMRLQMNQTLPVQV

[5] = biological target: Receptor-type tyrosine-protein kinase FLT3 (Homo sapiens) (UniProt P36888); experiment: Inhibition of human recombinant FLT3 at 15 nM related to control ULK1
Receptor-type tyrosine-protein kinase FLT3 (Homo sapiens), sequence (P36888 whole entry): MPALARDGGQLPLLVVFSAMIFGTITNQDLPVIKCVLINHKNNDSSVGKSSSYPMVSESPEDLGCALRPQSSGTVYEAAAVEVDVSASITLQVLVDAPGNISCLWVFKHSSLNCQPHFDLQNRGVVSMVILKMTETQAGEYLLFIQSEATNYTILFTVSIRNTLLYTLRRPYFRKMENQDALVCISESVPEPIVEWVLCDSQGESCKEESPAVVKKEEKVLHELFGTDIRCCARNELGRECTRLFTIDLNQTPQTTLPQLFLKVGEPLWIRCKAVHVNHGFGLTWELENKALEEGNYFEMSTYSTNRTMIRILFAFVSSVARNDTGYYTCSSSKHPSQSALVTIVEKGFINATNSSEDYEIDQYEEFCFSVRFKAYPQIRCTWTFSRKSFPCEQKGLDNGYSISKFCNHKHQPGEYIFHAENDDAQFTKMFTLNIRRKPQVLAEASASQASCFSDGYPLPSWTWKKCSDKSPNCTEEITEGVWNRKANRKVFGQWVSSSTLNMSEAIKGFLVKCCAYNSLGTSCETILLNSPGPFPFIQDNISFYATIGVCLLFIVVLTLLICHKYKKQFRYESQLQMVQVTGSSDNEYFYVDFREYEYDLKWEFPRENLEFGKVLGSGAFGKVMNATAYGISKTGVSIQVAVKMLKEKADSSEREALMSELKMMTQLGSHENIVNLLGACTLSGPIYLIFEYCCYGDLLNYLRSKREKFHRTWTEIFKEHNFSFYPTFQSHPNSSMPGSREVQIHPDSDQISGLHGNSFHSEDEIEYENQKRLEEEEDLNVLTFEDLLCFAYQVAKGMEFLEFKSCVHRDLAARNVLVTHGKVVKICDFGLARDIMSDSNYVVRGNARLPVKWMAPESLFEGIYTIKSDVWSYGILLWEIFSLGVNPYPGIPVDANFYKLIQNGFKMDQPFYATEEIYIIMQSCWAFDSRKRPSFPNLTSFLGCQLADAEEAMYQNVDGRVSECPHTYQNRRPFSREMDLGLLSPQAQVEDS

[6] = biological target: Fibroblast growth factor receptor 3 (Homo sapiens) (UniProt P22607); experiment: Inhibition of human recombinant FGFR3 at 15 nM in presence of ATP by radiometric assay relative to control
Fibroblast growth factor receptor 3 (Homo sapiens), sequence (P22607 23-806 limits assumed): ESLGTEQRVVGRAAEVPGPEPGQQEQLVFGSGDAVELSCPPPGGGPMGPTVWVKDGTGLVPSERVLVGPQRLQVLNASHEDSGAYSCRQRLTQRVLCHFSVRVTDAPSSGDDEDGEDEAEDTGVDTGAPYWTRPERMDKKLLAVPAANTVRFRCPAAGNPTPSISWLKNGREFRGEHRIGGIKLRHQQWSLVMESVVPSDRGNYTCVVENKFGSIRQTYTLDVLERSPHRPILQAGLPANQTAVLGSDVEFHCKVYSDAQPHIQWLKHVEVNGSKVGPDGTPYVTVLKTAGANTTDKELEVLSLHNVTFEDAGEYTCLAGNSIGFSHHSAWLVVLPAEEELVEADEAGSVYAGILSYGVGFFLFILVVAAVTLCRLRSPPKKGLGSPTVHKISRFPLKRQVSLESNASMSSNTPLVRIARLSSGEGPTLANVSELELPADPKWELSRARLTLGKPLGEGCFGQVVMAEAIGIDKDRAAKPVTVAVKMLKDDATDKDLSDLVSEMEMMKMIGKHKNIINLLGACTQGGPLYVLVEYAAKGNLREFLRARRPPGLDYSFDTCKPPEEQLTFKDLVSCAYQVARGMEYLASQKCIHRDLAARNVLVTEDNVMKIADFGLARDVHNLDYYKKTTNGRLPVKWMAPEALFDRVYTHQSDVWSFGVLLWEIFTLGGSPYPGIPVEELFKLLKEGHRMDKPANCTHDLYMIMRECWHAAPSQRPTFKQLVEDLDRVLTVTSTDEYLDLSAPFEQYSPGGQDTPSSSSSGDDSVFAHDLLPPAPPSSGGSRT

[7] = biological target: Serine/threonine-protein kinase PAK 3 (Homo sapiens) (UniProt O75914); experiment: Inhibition of human recombinant PAK3 at 15 nM related to control ULK1
Serine/threonine-protein kinase PAK 3 (Homo sapiens), sequence (O75914 whole entry, looked up): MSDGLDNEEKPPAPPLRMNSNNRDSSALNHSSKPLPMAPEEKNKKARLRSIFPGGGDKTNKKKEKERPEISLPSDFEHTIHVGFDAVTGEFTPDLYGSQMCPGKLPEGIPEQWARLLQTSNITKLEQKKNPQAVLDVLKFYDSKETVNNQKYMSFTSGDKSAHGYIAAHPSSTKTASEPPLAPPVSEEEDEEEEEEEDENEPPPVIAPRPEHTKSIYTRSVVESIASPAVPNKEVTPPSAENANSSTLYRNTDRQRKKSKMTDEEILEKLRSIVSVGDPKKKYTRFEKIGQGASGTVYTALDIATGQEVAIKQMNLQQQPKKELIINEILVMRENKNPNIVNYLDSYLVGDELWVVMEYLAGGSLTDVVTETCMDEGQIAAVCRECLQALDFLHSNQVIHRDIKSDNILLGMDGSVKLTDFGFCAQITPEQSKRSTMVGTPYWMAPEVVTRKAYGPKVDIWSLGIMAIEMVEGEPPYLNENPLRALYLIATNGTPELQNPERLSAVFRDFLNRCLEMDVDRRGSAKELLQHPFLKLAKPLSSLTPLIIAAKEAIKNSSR

[8] = biological target: Glycogen synthase kinase-3 beta (Homo sapiens) (UniProt P49841); experiment: Inhibition of human recombinant GSK3B at 15 nM in presence of ATP by radiometric assay relative to control
Glycogen synthase kinase-3 beta (Homo sapiens), sequence (P49841 whole entry, looked up): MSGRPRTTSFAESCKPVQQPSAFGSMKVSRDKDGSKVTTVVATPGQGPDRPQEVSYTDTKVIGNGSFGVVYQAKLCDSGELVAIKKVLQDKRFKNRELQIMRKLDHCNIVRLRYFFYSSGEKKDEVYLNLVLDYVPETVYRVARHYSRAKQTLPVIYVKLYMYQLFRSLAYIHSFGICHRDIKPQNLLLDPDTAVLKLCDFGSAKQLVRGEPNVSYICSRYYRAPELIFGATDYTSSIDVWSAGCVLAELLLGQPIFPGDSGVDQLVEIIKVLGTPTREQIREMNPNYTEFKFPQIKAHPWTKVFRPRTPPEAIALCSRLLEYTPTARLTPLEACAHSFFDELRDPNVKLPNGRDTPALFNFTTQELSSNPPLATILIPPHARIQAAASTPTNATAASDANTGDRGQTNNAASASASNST

[9] = biological target: 5'-AMP-activated protein kinase catalytic subunit alpha-2 (Homo sapiens) (UniProt P54646); experiment: Inhibition of human recombinant AMPKa2 at 15 nM related to control ULK1; procedure, shortened: as §1
[10] = biological target: Fibroblast growth factor receptor 2 (Homo sapiens) (UniProt P21802); experiment: Inhibition of human recombinant FGFR2 at 40 nM in presence of ATP by radiometric assay relative to control
Fibroblast growth factor receptor 2 (Homo sapiens), sequence (P21802 22-821 limits assumed): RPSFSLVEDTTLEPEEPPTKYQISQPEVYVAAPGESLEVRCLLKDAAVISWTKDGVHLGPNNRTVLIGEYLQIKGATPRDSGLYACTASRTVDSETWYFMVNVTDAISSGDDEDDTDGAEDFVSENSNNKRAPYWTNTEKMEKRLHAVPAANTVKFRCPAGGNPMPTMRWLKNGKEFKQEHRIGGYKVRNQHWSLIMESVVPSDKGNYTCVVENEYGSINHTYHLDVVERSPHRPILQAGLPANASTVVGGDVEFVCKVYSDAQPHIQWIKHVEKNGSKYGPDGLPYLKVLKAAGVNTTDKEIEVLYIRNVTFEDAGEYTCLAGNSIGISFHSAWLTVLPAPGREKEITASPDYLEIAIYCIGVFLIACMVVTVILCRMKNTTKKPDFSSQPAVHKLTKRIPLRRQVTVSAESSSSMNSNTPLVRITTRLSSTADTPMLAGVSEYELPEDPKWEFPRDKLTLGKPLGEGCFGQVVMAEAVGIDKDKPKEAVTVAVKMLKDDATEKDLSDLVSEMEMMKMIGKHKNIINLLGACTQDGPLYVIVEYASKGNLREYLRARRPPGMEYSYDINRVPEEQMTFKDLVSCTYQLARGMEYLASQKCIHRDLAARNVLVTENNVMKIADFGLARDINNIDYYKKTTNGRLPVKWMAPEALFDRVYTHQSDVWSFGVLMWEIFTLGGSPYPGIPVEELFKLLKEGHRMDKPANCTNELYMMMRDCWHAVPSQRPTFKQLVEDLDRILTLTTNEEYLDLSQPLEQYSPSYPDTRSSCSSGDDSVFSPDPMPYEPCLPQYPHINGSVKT

5'-AMP-activated protein kinase catalytic subunit alpha-2 (Homo sapiens), sequence (P54646 whole entry, looked up): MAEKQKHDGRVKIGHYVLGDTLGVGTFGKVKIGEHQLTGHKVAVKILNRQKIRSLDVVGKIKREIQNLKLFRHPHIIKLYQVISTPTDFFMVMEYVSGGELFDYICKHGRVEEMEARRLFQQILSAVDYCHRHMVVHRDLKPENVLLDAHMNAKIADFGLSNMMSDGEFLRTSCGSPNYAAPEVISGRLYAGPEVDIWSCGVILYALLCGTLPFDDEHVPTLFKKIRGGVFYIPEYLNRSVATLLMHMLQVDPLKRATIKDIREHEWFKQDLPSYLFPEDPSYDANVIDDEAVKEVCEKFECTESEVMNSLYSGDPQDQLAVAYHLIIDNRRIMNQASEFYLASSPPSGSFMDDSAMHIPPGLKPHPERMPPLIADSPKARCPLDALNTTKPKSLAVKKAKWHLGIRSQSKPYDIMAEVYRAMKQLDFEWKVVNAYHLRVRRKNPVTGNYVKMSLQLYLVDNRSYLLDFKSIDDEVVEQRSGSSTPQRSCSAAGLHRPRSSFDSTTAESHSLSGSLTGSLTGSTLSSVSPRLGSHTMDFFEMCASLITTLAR

- fold change (FC) [1]: 0.77
- inhibition [2]: 1%
- inhibition [3]: 8%
- inhibition [4]: 0%
Compound: CNC(=O)c1ccccc1Oc1nc(Nc2cc(OC)c(OC)c(OC)c2)ncc1Br

- fold change (FC) [5]: 0.77
- inhibition [6]: 0%
- fold change (FC) [7]: 0.05
- inhibition [8]: 11%
- fold change (FC) [9]: 0.94
Compound: CC(C)[C@H](NC(=O)c1cc(-c2cnn3cc(-c4ccc(OCCN5CCCCC5)cc4)cnc23)cs1)C(F)(F)F

- inhibition [10]: 0%
Compound: O=C(N[C@@H](C1CC1)C(F)(F)F)c1cc(-c2cnn3cc(-c4ccc(F)cc4)cnc23)cs1
